# Source: PubChem BioAssay
# Activity calls are given as the source filed them.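 The calls were made as follows, unless noted: active = inhibition at or above 50% at 10 µM; inactive = inhibition below 50%.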
# What was measured:
# [1] = inhibitors of TNFa-induced NFkB p65 translocation, primary screen, imaging, HUVEC, MLSMR starter and 10KST1 sets (AID 438;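 active = inhibition above 20% together with a positive visual image hit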;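 also: compound added about 3h40 before a 20 min TNFalpha stimulation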;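 as to inhibition: signal is the nuclear over cytoplasmic p65 intensity ratio per well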); conditions: HUVEC TNFa-induced p65 nuclear translocation; cell count: measured here: nuclei count (cytotoxicity indicator), at 2.08 µM; inhibition: at 2 µM, stronger effect = higher value, 0% TNFa-plus-vehicle, 100% no-TNFa wells
# [2] = reduction of polyQ htt aggregates in cells – imaging, exon1htt(103Q)mCFP cells, high-content imaging, primary screen (AID 483;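 active = visual image review flags a hit and inhibition of aggregation exceeds 20%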;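 also: compound exposure lasted 3 days before fixation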;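 as to nuclei count: percent of the per-plate median nuclei count of sample wells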); conditions: exon1htt(103Q)mCFP cell line, aggregate imaging, at 2 µM; inhibition of aggregation: stronger effect = higher value; nuclei count: measured here: cell count, toxicity
# [3] = endothelial E-selectin expression blockers – imaging, HUVEC, immunofluorescence, MLSMR starter and 10KST1 sets, primary screen (AID 487;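 active = visually confirmed hit in the image check and inhibition above 20%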;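 as to inhibition: signal is fraction of cell area covered by stained E-selectin grains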;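 as to nuclei count: 100% = median nuclei count of all wells on the same plate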); conditions: HUVEC TNFalpha-induced E-selectin immunofluorescence imaging, at 2 µM; inhibition: stronger effect = higher value; nuclei count: measured here: cell number, toxicity
# [4] = target: Voltage-gated potassium channel subunit beta-2 (Rattus norvegicus) (UniProt P62483); assay: inhibitors of rat Kvbeta2 reductase activity – biochemical, NADPH fluorescence, primary screen (AID 622;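 active = fluorescence slope higher than the sample average by over 3 SD, cut at about -0.22 in these data, passing the limit was not always enough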;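 also: slope of raw intensity against log time taken from 70 to 1610 s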); conditions: recombinant KvBeta, 4-cyanobenzaldehyde reduction, at 10 µM, stronger effect = higher value
# [5] = target: Voltage-gated potassium channel subunit beta-2 (Rattus norvegicus) (UniProt P62483); assay: enhancers of rat Kvbeta2 NADPH turnover – biochemical, NADPH fluorescence, primary screen (AID 623;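 active = NADPH fluorescence slope more negative than the mean of all samples by about 3 SD, 99.7% confidence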;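 also: fluorescence intensity change per second fitted from 20 to 320 s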); conditions: Recombinant KvBeta, NADPH fluorescence decrease slope, 10 min; at 10 µM; stronger effect = lower value
# [6] = target: Muscarinic acetylcholine receptor M4 (Homo sapiens) (UniProt P08173); assay: M4-linked GIRK flux change, two-sided – cell-based, HEK293 M4/GIRK, thallium flux, BTC-AM, M4 allosteric agonist project, primary screen (AID 625;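 active = fluorescence slope after compound addition differing from the mean of all tested samples at 99.7% confidence, mostly higher but some lower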;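 also: thallium influx through GIRK channels coupled to M4 in HEK293 cells with BTC-AM dye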); conditions: at 10 µM, actives lie on both sides
# Outline: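 Assay system: HEK293 cells with M4 receptor and GIRK channels / Controls: carbachol and DMSO controls / Schedule: 1 h dye loading, 2 min kinetic read / Technique: kinetic fluorescence with BTC-AM dye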
# [7] = blockers of RIG-like receptor reporter activation – cell-based, Sendai virus stimulus, luciferase, 10K MLSCN set, TLR/RLR signaling modifier project, primary screen (AID 602276); conditions: HEK293 RL24 IRF3 luciferase reporter, at 10 µM, stronger effect = higher value;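 also: firefly luciferase from ISG56 promoter only with Renilla not read in this screen; 0% = Sendai virus plus DMSO and 100% = medium plus DMSO without virus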
# [8] = TLR3 IRF3 reporter activation blockers – cell-based, poly I:C stimulus, luciferase, 10K MLSCN set, primary screen (AID 602277;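 active = inhibition of the reporter signal at or above 50%; inactive = inhibition below 50%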); conditions: HEK293-TLR3 RL24 IRF3 luciferase reporter, at 10 µM, stronger effect = higher value
# Sequence of Voltage-gated potassium channel subunit beta-2 (Rattus norvegicus) (P62483 whole entry, looked up): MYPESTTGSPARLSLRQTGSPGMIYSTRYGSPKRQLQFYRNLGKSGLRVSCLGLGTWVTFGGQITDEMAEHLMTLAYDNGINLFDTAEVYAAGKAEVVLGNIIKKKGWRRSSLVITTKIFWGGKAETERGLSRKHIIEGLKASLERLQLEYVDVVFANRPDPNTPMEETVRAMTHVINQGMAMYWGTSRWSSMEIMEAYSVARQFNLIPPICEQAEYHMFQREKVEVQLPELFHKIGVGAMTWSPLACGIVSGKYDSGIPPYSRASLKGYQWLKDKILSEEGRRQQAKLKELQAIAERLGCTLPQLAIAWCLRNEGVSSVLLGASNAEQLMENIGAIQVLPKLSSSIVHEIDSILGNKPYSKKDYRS
# Sequence of Muscarinic acetylcholine receptor M4 (Homo sapiens) (P08173 whole entry, looked up): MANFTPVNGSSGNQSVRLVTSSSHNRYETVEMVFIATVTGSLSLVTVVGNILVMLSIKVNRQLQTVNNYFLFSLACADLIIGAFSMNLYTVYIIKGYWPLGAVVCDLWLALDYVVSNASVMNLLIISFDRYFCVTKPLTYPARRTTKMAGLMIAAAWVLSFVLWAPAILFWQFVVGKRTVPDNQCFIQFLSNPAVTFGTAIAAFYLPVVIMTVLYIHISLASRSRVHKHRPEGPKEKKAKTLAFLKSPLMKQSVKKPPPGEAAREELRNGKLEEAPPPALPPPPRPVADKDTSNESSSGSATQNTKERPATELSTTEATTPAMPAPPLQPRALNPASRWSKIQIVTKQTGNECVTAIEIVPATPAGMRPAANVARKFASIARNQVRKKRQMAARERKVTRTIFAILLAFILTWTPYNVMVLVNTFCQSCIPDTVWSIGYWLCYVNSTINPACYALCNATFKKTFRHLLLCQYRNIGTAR
Structure (SMILES),cell count [1],inhibition [1],inhibition of aggregation [2],nuclei count [2] [%],inhibition [3],nuclei count [3] [%],fluorescence slope [4],NADPH fluorescence slope [5],fluorescence slope [6],inhibition [7],inhibition [8]
CNC(=O)c1c(O)c2cccc3c2n(c1=O)CC3,446,-8.8% (inactive),-3.8% (inactive),57,-60.1% (inactive),99,-0.545 (inactive),-5.3e-05 (inactive),0.00595 (inactive),1.98% (inactive),-8.91% (inactive)
CC(CN1CCOCC1)(NS(=O)(=O)c1ccccc1)c1ccccc1 (centres undefined),460,-12% (inactive),10.4% (inactive),85.8,8% (inactive),111,-0.576 (inactive),-4.5e-06 (inactive),0.00534 (inactive),4.38% (inactive),7.26% (inactive)
O=C(CCn1nc(-c2ccccc2)ccc1=O)N1CCCC1,349,2.1% (inactive),-17% (inactive),95.9,-8.9% (inactive),106,-0.577 (inactive),-2e-05 (inactive),0.00645 (inactive),6.69% (inactive),2.22% (inactive)
O=C(NCCc1cccc(Cl)c1)c1cccnc1,341,-8% (inactive),-14.1% (inactive),95.5,-194% (inactive),119,-0.562 (inactive),-1.7e-05 (inactive),0.00601 (inactive),-14.6% (inactive),-52% (inactive)
N#CC1=C(N)Oc2n[nH]c(-c3cccs3)c2C1c1cccs1 (centres undefined),562,-15.3% (inactive),4.7% (inactive),99.1,-80.1% (inactive),113,-0.396 (inactive),-1.8e-05 (inactive),0.00605 (inactive),13.4% (inactive),17.8% (inactive)
CN1C(=O)CSc2ccc(NC(=O)N3CCN(c4ccccn4)CC3)cc21,589,-16.4% (inactive),-49% (inactive),76.7,-57.6% (inactive),112,-0.455 (inactive),8e-05 (inactive),0.00601 (inactive),-6.76% (inactive),21.6% (inactive)
Cc1cc(NS(=O)(=O)c2ccccc2)n(-c2ccccc2)n1,395,10.8% (inactive),-18.2% (inactive),94.7,-59.1% (inactive),106,-0.544 (inactive),-4.8e-05 (inactive),0.00508 (inactive),-0.656% (inactive),28% (inactive)
Cn1cnnc1SCC(=O)NCc1cccc(C(F)(F)F)c1,352,1.1% (inactive),0.1% (inactive),116,-95.6% (inactive),118,-0.532 (inactive),3.5e-05 (inactive),0.00701 (inactive),4.51% (inactive),3.97% (inactive)
O=C1CC(N2CCC(C(=O)N3CCCCC3)CC2)C(=O)N1 (centres undefined),349,4% (inactive),10.7% (inactive),115,-37.4% (inactive),148,-0.554 (inactive),-3.8e-05 (inactive),0.00558 (inactive),19.9% (inactive),16.2% (inactive)
